A selection: hits, their analogues and other compounds. The true share with any hit is near 1.6%.
SDO1 yeast rescue = compounds rescuing growth of sdo1-depleted yeast, bone marrow failure model | z-score at 10 µM | actives 0.21% (n = 140,000) | S. cerevisiae sdo1-depleted JHY4D growth rescue, OD600 30 h; active compounds read high; pdr5 snq2 efflux-pump mutant strain;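 active = z-score above 3 at both the 24 hr and the 30 hr optical density reads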;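 note: z-score against mean and SD of all compound wells on the same plate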
Yeast lifespan up = extends the lifespan of yeast | actives 0.68% (n = 130,000) | S. cerevisiae growth with nicotinamide, OD615; deaD strain in restrictive glucose medium | inhibition of the nicotinamide effect, % at 10 µM | AID 775;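 active = inhibition above a set limit, placed 3 SD over the median of all compounds, cut at about 26% in these data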;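 note: 0% = nicotinamide-treated wells and 100% = cells grown without nicotinamide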
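Assay system: engineered S. cerevisiae DeaD replicative-lifespan strain, galactose-grown log-phase cells; Buffer or medium: CSMM-D glucose medium, restrictive; Probe or stimulus: nicotinamide 1.5 mM; Compound: single dose 10 µM compound, 0.25% DMSO; Schedule: 4 h preincubation then 48 h treatment at 30 °C; Technique: OD615 measurement.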
RBBP9 inh = human RBBP9 hydrolase inhibition; inhibition, % at 7.94 µM; recombinant RBBP9, FP-Rh probe fluorescence polarization; actives 0.2% (n = 220,000); O75884; AID 1515;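 active = inhibition above the campaign mean of all tested compounds plus 3 SD, cut at about 14% in these data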;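 note: plate controls were DMSO wells with RBBP9 for no effect and wells lacking RBBP9 protein for full effect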
Target sequence (O75884 whole entry, looked up): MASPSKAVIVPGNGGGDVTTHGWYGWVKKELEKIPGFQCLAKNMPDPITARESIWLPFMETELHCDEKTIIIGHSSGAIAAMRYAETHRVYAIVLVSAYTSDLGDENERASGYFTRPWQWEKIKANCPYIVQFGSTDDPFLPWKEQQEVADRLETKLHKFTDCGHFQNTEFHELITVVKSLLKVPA
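System: RBBP9 protein / Quantity: 2.5 µM RBBP9 dispensing solution, before mixing / Also added: Serine-hydrolase probe FP-Rh, 375 nM pre-mixing / Dosing: 7.94 µM single dose, 0.794% DMSO / Timing: enzyme-compound preincubation 30 min, then probe labeling 45 min, 25 °C / Signal: FP readout at 525/598 nm / Controls: DMSO-treated enzyme wells and wells lacking RBBP9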
TbHK1 inh = T. brucei hexokinase 1 inhibition; recombinant TbHK1, G6PDH-coupled NADH A340; inhibition, % at 10 µM; actives 0.11% (n = 220,000); AID 1430;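 active = inhibition of 50% or more in the single-dose primary screen; inactive = inhibition below 50%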
p47phox inh = p47phox (human) inhibition. P14598. p47phox/p22phox peptide binding, fluorescence polarization, 2 h. inhibition, % at 24.7 µM. actives 0.53% (n = 220,000);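 active = inhibition above about 30%, limit read from the data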;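 note: 0% = p47phox with labelled peptide and 100% = labelled peptide alone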
Target sequence (P14598 whole entry, looked up): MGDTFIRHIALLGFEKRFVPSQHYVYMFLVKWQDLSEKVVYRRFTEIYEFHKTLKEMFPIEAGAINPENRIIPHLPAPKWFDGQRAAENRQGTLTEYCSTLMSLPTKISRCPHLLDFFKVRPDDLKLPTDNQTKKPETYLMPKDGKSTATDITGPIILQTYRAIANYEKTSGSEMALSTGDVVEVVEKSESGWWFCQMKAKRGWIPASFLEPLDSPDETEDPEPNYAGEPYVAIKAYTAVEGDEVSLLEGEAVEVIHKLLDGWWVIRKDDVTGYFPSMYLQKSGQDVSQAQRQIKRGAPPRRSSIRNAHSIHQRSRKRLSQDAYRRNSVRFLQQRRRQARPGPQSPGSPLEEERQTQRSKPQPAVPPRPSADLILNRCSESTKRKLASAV
BB579 growth dn = chemicals that inhibit yeast BB579 growth in restrictive medium (lifespan-shortening candidates). inhibition, % at 10 µM. S. cerevisiae BB579 growth, OD615, 48 h. actives 0.51% (n = 140,000);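 active = inhibition above a set limit, 3 SD over the mean compound inhibition, cut at about 44% in these data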
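System: Saccharomyces cerevisiae DeaD strain BB579, replicative lifespan model yeast. Buffer or medium: restrictive glucose-based CSMM-D medium. Doses: one dose, 10 µM compound with 0.25% DMSO. Timing: 4 h preincubation and 48 h exposure at 30 °C. Detection: turbidity as optical density at 615 nm. Benchmarks: amphotericin B 10 µg/mL, positive.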
* hit, by the source's call; x = no result shown; + = active, no number.

SMILES | SDO1 yeast rescue | Yeast lifespan up | RBBP9 inh | TbHK1 inh | p47phox inh | BB579 growth dn
NC(=O)Nc1ccc(Cl)cc1 | x | x | 2 | -7 | -11 | x
CC(=O)C1C(c2ccc(O)cc2)NC(=O)NC1(O)C(F)(F)F (stereo not drawn) | x | x | x | -8 | 0 | x
COc1cc(C2CC(=O)N(CC(=O)NCC3CCCO3)c3ccccc3S2)cc(OC)c1OC (stereo not drawn) | x | x | -2 | -1 | -1 | x
NNC(=O)CCn1c2ccccc2c2ccccc21 | x | x | -3 | -8 | -1 | x
CC(C)N=c1scc(-c2ccco2)n1/N=C/c1ccc(O)c(O)c1 | -1.5 | -30 | -10 | -14 | -6 | 92*
COc1cc(C2C(C(=O)/C=C/c3ccccc3)=C(O)C(=O)N2c2ccccn2)ccc1O (stereo not drawn) | x | x | -5 | -13 | -16 | x
O=C(NCC1CCCO1)C1CCCCN1S(=O)(=O)c1ccc(F)cc1 (stereo not drawn) | 0.33 | -14 | -9 | 5 | 36* | 2
CCCCCn1c(SCCc2ccccc2)nc2c1c(=O)[nH]c(=O)n2C | -0.41 | -14 | 5 | 1 | 8 | -47
Fc1cccc2sc(Nc3nnc(-c4ccccc4)o3)nc12 | 0.78 | 60* | -4 | -66 | -18 | -41
O=C(CCS(=O)(=O)c1ccc(Br)cc1)Nc1cc(F)ccc1F | -1.3 | -2 | -5 | 14 | -9 | -6
O=C(/C=C/c1ccncc1)c1ccc(NC(=O)c2ccccc2F)cc1 | -0.38 | 3 | -19 | -13 | 30* | -42
O=C(COc1c(Br)cc(Br)c2cccnc12)N1CCc2ccccc2C1 | -2.5 | -15 | -7 | 0 | -4 | 99*
N#Cc1cccc(N=Cc2c(O)ccc3ccccc23)c1 | 0.35 | 40* | 1 | 2 | -4 | -9
O=C(OCn1ncc(Cl)c(Cl)c1=O)c1ccc(F)cc1 | -1.4 | 7 | 1 | 4 | 4 | 45*
NC(=O)N/N=C\c1cc(Br)ccc1O | -0.57 | 18 | -8 | -9 | -10 | -50
N#CC(=C=[N-])c1nc2ccccc2nc1-[n+]1cccc(NC(=O)c2cccs2)c1 | x | x | 0 | 16 | 48* | x
COc1ccc(-c2ccc(OC)cc2)cc1 | -0.38 | x | -3 | -5 | -4 | -30
O=C(CNC(=O)C1CCCCC1)Nc1ccccc1Cl | 0.1 | 2 | -3 | 2 | 53* | -7
S=C(Nc1ccc(Oc2ccccc2)cc1)NC1CCCCCC1 | -0.98 | -2 | 1 | 13 | -14 | 56*
Nc1ccc(C(=O)OCC(=O)Nc2ccc3c(c2)OCO3)cc1[N+](=O)[O-] | 0.03 | -1 | -4 | 10 | -4 | 98*
O=C1c2cccc3c(Cl)ccc(c23)C(=O)N1O | -1 | -10 | 6 | -26 | 7 | 82*
CC(C)Sc1nc(N)nc(-c2cccs2)c1C#N | -1.6 | -21 | -14 | 2 | -21 | 76*
O=C(NCCN1CCOCC1)c1csc2c1CCCC2 | 0.29 | 1 | 0 | 3 | 71* | -43
CCOc1ccc(N=Nc2c(=O)[nH]n3c(=O)cc(C)[nH]c23)cc1 | 1.6 | -15 | 32* | -6 | -35 | 4
Cc1cnc(C(=O)OCC(=O)N2c3ccccc3NC(=O)C2(C)C)cn1 | 1.1 | -4 | -4 | 3 | 7 | -5
SMILES | SDO1 yeast rescue | Yeast lifespan up | RBBP9 inh | TbHK1 inh | p47phox inh | BB579 growth dn
C#CCOCCOCCOCCNc1nc(N2CCN(C(=O)C(Cc3cc4ccccc4[nH]3)n3cc(C(N)C(C)CC)nn3)CC2)nc(N2CCN(C(=O)C(Cc3cc4ccccc4[nH]3)n3cc(C(N)C(C)CC)nn3)CC2)n1 (stereo not drawn) | x | x | 1 | -6 | 67* | x
CCCCCOC(=O)CSc1nc2c(c(=O)[nH]c(=O)n2C)n1CCc1ccccc1 | -1.4 | 92* | 2 | 12 | -6 | -27
CC(=O)N1N=C(c2ccccc2OC(=O)/C=C/c2ccccc2)CC1c1ccccc1 (stereo not drawn) | x | x | -2 | 6 | -11 | x
N/C(Cc1ccccc1)=N\OC(=O)c1cccc2ccccc12 | -1.7 | -9 | -5 | 0 | -2 | 84*
COc1ccc(-c2ncncc2-c2csc(C)n2)c(O)c1OC | 1.2 | 2 | -1 | -13 | -3 | -7
O=C(COC(=O)Cc1cccc(C(F)(F)F)c1)NCC1CCCO1 (stereo not drawn) | 0.56 | 5 | -5 | 6 | 65* | 13
CCn1c(C)c(C(C)=O)cc(C#N)c1=O | x | x | -6 | -5 | -8 | x
CCCn1c(=N)n(CCOc2ccc(OC)cc2)c2ccccc21 | 0.81 | -14 | -8 | 4 | -5 | -46
O=C1ON=C(c2ccccc2)/C1=C/c1ccco1 | x | x | -1 | 12 | -14 | x
O=C(CSc1nc(C2CCCCC2)n(-c2ccccc2)n1)NCC(F)(F)F | -0.37 | -1 | -5 | 0 | 41* | -24
COc1ccc(/C=C2/C(=O)ON=C2c2ccccc2)cc1OC | -0.41 | 27* | -4 | -5 | -4 | 61*
CCOC(=O)Cn1c(=O)cnc2ccccc21 | -0.37 | -8 | 0 | -20 | 32* | -38
Nc1cc(Cl)ccc1N1C(=O)CCC1=O | x | x | 3 | -6 | 31* | x
CN1C=CC=C/C1=C1\SC(=S)N(N)C1=O | x | x | -2 | 0 | -4 | x
COC(=O)c1cc(=O)n2c(sc3ccccc32)c1C#N | x | x | -3 | 6 | -33 | x
Cc1nc2c(c(C)c1C#N)C(=O)c1ccccc1-2 | -0.26 | -7 | -9 | 13 | -13 | 64*
Cc1ncsc1C(=O)O | x | x | 1 | 2 | 6 | x
CC(C)CC(NS(=O)(=O)c1ccccc1)C(=O)O (stereo not drawn) | 0.26 | -6 | -9 | -3 | -9 | -28
CC(C)NC(=O)Cn1cc(C(=O)C2CC2)c2ccccc21 | x | x | -11 | -4 | -8 | x
CSCC[C@H](NC(=O)OC(C)(C)C)c1nnc(SCC(=O)Nc2c(C)cccc2C)o1 | 0.88 | -18 | -3 | 51* | -8 | -18
Cc1cc2c(c(=O)o1)C(CCC1CCCCC1)C(C#N)=C(N)O2 (stereo not drawn) | x | x | -6 | -7 | -117 | x
N#CC(=C=[N-])c1nc2ccccc2nc1-[n+]1cccc(NC(=O)c2ccccc2)c1 | x | x | -6 | -18 | 53* | x
C#CCOCCOCCOCCNc1nc(N2CCN(C(=O)[C@H](CCCCN)n3cc([C@@H](N)CO)nn3)CC2)nc(N2CCN(C(=O)[C@H](Cc3cc4ccccc4[nH]3)n3cc([C@@H](N)Cc4ccc(O)cc4)nn3)CC2)n1 | x | x | 12 | 11 | 39* | x
CCc1cccc(CC)c1NC(=O)CSc1nnc(CCC(=O)O)c(=O)[nH]1 | x | x | -10 | 1 | -5 | x
CCCCn1c(/N=C/c2c[nH]c3ccccc23)nc2ccccc21 | -2 | -19 | -6 | -2 | -16 | 44*
COc1ccc(OCC(=O)Nc2nonc2NC(=O)COc2ccc(OC)cc2)cc1 | x | x | -3 | -4 | -26 | x
Cc1ccc(CCN2CC(C(=O)NCCCN3CCCCCC3)CC2=O)cc1 (stereo not drawn) | 1.4 | -8 | -6 | -25 | 38* | 23
Cc1cccc(C)c1NC(=O)CSc1nnc([C@H](C)NC(=O)OC(C)(C)C)o1 | -0.03 | -3 | -10 | -1 | -5 | -8
